IEC-6 tox – counter-screen for KLF5 inhibitors: cytotoxicity in IEC-6 cells. IEC-6 cytotoxicity, luminescence viability. inhibition, % at 5 µM. 290,000 compounds, 0.78% hits. AID 1825; in the data active = inhibition above about 22%;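 also: 0% = plate median of test compound wells and 100% = cytotoxic reference compound wells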
MT stabilizer – microtubule stabilizers in HeLa cells | HeLa tubulin immunostaining HCS, 24 h; share of cells brighter than vehicle mean+2SD | AID 2205 | 200,000 compounds, 0.83% hits | % tubulin-high responders, % at 10 µM;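 active = plate Z-score above 3 for both tubulin-high and condensed-nucleus cell shares, with cell loss under 80%, at 10 µM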;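 also: anti alpha tubulin signal scored within the nucleus-defined area of each cell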
APP transl inh – APP translation inhibition | SH-SY5Y APP 5'UTR-luciferase reporter, luminescence | inhibition, % at 2 µM | 190,000 compounds, 0.82% hits | AID 1285;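 active = inhibition above a set limit, derived from the sample mean plus 3 SD, cut at about 45% in these data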
Ba/F3 V617F tox – reduce viability of Ba/F3 cells dependent on JAK2V617F; Ba/F3 EpoR-JAK2V617F viability, ATP luminescence; inhibition, % at 5.6 µM; 220,000 compounds, 1.1% hits;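 active = inhibition above the campaign mean plus 3 SD over all tested compounds, cut at about 24% in these data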;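 also: cytokine-independent growth of Ba/F3 cells driven by EpoR plus mutant JAK2; 0% = DMSO-treated cells and 100% = JAK inhibitor I control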
b-catenin transl – modulators of beta-catenin nuclear translocation. HeLa beta-catenin nuclear translocation, immunofluorescence imaging. nuclear translocation activity, % at 5 µM. AID 1665. 190,000 compounds, 0.3% hits;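 active = nuclear translocation activity above 50% at 5 µM, with a well cell count of 50 or more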;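 also: per-cell ratio of nuclear to cytoplasmic median beta-catenin stain intensity; plate controls were DMSO negative control for no effect and GSK-3 inhibitor IX positive control for full effect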
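test system = HeLa cells, endogenous beta-catenin | dosing = single 5 µM dose plus 0.02–20 µM confirmation series | times = compound treatment 24 h, 37°C, 5% CO2 | technique = beta-catenin immunofluorescence imaging with DAPI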
BaF3 tox – parental Ba/F3 viability inhibition as JAK2V617F counter-screen | CellTiter-Glo ATP luminescence | inhibition, % at 5.6 µM | 220,000 compounds, 1.1% hits;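 active = inhibition above a per-campaign cutoff, the mean inhibition of all tested compounds plus 3 SD, cut at about 27% in these data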;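 also: 0% = DMSO wells and 100% = JAK Inhibitor I control wells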
BaF3 tox 2 – counter-screen for JAK2V617F inhibitors: parental Ba/F3 viability inhibitors. CellTiter-Glo luminescence; cells kept alive by added IL-3. shares compounds with Ba/F3 V617F tox. 580 compounds, 31% hits. inhibition, % at 5.6 µM. AID 1520;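 active = cell growth inhibition above the hit limit set in the earlier mutant JAK2 cell screen, cut at about 27% in these data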;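 also: plate controls were DMSO-treated cells for no effect and JAK Inhibitor I control wells for full effect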
JAK2V617F confrm – confirmation: loss of viability in JAK2V617F-dependent Ba/F3 cells; shares compounds with Ba/F3 V617F tox; Ba/F3 EpoR-JAK2V617F viability, CellTiter-Glo luminescence; inhibition, % at 5.6 µM; 580 compounds, 66% hits;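 active = mean inhibition above the hit cutoff derived in the earlier primary screen, cut at about 25% in these data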;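 also: 0% = DMSO-treated cells and 100% = JAK inhibitor I control wells; higher means lower luminescence from reduced cell ATP and viability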
Starred values were filed as active, the others as inactive; / = no result shown. In the library only some 2.2% were active in any assay of this set; here they are far more common.

SMILES	IEC-6 tox	MT stabilizer	APP transl inh	Ba/F3 V617F tox	b-catenin transl	BaF3 tox	BaF3 tox 2	JAK2V617F confrm
COc1ccc(-n2nnnc2S(=O)(=O)CC(=O)N2CCCCC2)cc1	10	4	16	27*	/	0	23	88*
CC(C)C[C@H](NC(=O)OC(C)(C)C)c1nnc(SCC(=O)Nc2ccc(Br)cc2)o1	-4	2	-5	99*	-3	3	-6	-1
O=C(/C=C/c1ccc(O)c(O)c1)c1ccc(S(=O)(=O)N2CCCCCC2)cc1	8	1	10	44*	-1	15	10	85*
COC(=O)CN(C)C(=O)c1ccc2nc(Cc3cccc(Cl)c3)oc2c1	2	/	/	/	/	/	/	/
Cc1ccc(CNC(=O)c2cc(Cl)cc(Cl)c2)n1C	0	/	/	/	/	/	/	/
COc1cc(/C=C2\COC/C(=C\c3ccc(O)c(OC)c3)C2=O)ccc1O	3	/	/	25*	-1	-8	14	91*
Cc1[nH]c(=O)c(C(=O)/C=C/c2ccccc2F)c2c1CCCC2	4	23	7	50*	3	17	18	96*
COc1ccc(C(=O)Nc2nc3ccccc3s2)c(OC)c1	22	/	/	/	/	/	/	/
CC(=O)c1cccc(NC(=O)/C=C/c2ccc([N+](=O)[O-])s2)c1	-3	18	81*	101*	7	7	106*	100*
Cn1ccsc1=NC(=O)c1cccc(C#N)c1	-5	/	/	/	/	/	/	/
COc1cc(C2Nc3ccc4ncccc4c3C3=C2C(=O)CCC3)cc(OC)c1OC (centres undefined)	-2	6	-7	0	2	-2	/	/
C=CCn1c(Sc2ncc([N+](=O)[O-])s2)n[nH]c1=O	11	/	/	77*	1	25	-4	9
Oc1ccc(Cl)cc1N=Cc1sc2ccccc2c1Cl	0	2	-22	40*	-3	16	21	86*
Cc1ccc(NC(=O)/C(=C\c2ccccc2)NC(=O)/C=C/c2ccccc2)cc1	-2	2	-14	72*	1	7	-4	-7
Cc1ccc(-c2nc3ccccc3[nH]2)s1	6	7	-114	10	-1	14	/	/
COc1ccc(C2=Nn3c(nnc3C3CCCCC3)SC2)cc1OC	8	3	-14	25*	/	10	13	51*
COC(=O)C(C(=O)OC)C(C)C(C(=O)OC)C(=O)OC	-4	2	16	61*	/	12	-6	-6
CSc1ncc(C(=O)Nc2ccccc2)cn1	2	/	/	/	/	/	/	/
CCC1=Nc2cc(C(=O)NCCN3CCOCC3)ccc2Sc2ccc(C)cc21	4	/	/	/	/	/	/	/
COc1ccc2nc(SCC(=O)N3CCN(c4ccccc4F)CC3)c(C#N)cc2c1	0	2	12	-2	/	1	/	/
COc1ccc(OCC(O)Cn2c(=N)n(Cc3ccccc3)c3ccccc32)cc1 (centres undefined)	18	4	4	68*	-2	23	5	35*
CCOc1ccc(NC2=NC(C)(C)N=C(N)N2)cc1	-2	4	-2	41*	-5	26	83*	93*
CC(=O)Cc1nsc(NC(=O)c2ccc(-c3ccc(Cl)cc3Cl)o2)n1	2	3	-9	-3	/	1	/	/
O=C(CNC(=O)c1ccc2c(c1)OCO2)N/N=C/c1cccc([N+](=O)[O-])c1	1	1	1	-1	-2	1	/	/
CC1CN(CC(O)COc2ccc(C#N)cc2)CCN1CC(O)COc1ccc(C#N)cc1 (centres undefined)	2	/	/	/	/	/	/	/
SMILES	IEC-6 tox	MT stabilizer	APP transl inh	Ba/F3 V617F tox	b-catenin transl	BaF3 tox	BaF3 tox 2	JAK2V617F confrm
Cc1ccc(CNS(=O)(=O)c2ccc(-c3cnc(C4CC4)o3)cc2)cc1	-5	/	/	/	/	/	/	/
COc1ccccc1NC(=O)c1cc(S(=O)(=O)NC2CCCC2)ccc1F	4	/	/	/	/	/	/	/
Cc1cc2ccccn2c1C(=O)c1ccc([N+](=O)[O-])o1	2	6	54*	27*	-3	0	-7	42*
COc1ccc(-c2nnc(SCC(=O)Nc3ncc(C)s3)n2-c2ccccc2)cc1OC	10	58*	-4	86*	32	7	18	22
c1ccc(-c2nnc3sc(CN4CCc5ccccc54)cn23)cc1	8	4	-4	35*	4	22	30*	30*
CC(/C=C/c1ccccc1)=N\NC(=O)Cn1cncn1	1	/	/	31*	1	-2	-6	-9
COc1ccc(Cl)c(Cn2c(NCc3ccco3)nc3c2c(=O)n(C)c(=O)n3C)c1	-7	4	-4	37*	0	17	83*	62*
Cc1ccc(C)c(Cn2nnc3c(=O)[nH]c(C(=O)NCC4CCCO4)nc32)c1 (centres undefined)	6	4	2	28*	-1	4	-1	1
Cc1ccc(N2CC(O)=C(c3nc4ccccc4c(=O)[nH]3)C2=N)cc1C	-4	3	-8	-3	0	7	/	/
c1ccc(CCNc2nc(-c3ccccn3)nc3ccccc23)cc1	8	/	/	58*	4	9	10	88*
Oc1ccc(-c2nc3ccc4ccccc4c3c3c2CCC3)cc1O	1	8	1	63*	-1	3	53*	97*
Oc1ccc(F)c2cccnc12	2	2	-8	1	-4	2	/	/
CC(C)C(NC(=O)c1c(F)cccc1F)C(=O)NCCc1ccc(S(N)(=O)=O)cc1 (centres undefined)	1	/	/	/	/	/	/	/
O=C(NCCc1cccc(F)c1)C1CCC(=O)N(CCCc2ccccc2)C1 (centres undefined)	3	/	/	/	/	/	/	/
O=C(NC(NC1CCS(=O)(=O)C1)C(Cl)(Cl)Cl)c1ccc(Br)cc1 (centres undefined)	15	2	12	36*	1	9	1	24*
CCCn1c(C2CCCN2c2nc(-c3cccc(Br)c3)cs2)nc2ccccc21 (centres undefined)	4	/	/	/	/	/	/	/
COc1cc(C(=O)OCC(C)=O)ccc1OCc1c(C)noc1C	14	31*	14	39*	45	24	15	26*
CCC(CC)C(=O)Nc1nnc(CCc2ccccc2)s1	-5	/	/	/	/	/	/	/
Cc1nc(N=C(N)N)nc2ccccc12	7	3	-23	34*	4	20	29*	51*
CCCCN1CN(Cc2ccccc2)CNC1=S	-3	4	2	41*	-1	5	1	10
N#CC1=C(N)Oc2cc(N)ccc2C1c1ccc(Cl)cc1 (centres undefined)	0	/	/	/	/	/	/	/
Cc1ccc(O)c(NC(=O)CSc2ccc(Cl)cc2)c1	1	3	-17	43*	0	23	21	71*

From PubChem
